Numbering of substitutions follows the chain as printed.
Tests used:
Details in all cases: stereoisomer not certain
OR11H12 (Homo sapiens) = biological target: T1, OR11H12 (Homo sapiens) (UniProt B2RN74)
T1 sequence (whole entry): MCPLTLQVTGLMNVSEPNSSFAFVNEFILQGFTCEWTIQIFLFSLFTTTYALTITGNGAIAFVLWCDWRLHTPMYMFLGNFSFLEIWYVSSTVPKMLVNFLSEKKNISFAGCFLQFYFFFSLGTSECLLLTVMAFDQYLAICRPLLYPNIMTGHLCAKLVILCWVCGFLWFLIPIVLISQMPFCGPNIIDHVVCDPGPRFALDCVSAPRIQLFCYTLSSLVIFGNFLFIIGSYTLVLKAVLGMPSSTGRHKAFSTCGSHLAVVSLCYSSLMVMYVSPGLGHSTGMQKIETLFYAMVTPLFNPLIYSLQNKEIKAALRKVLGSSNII
Summary of the method: (§1)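 Assay methods differ from source to source, frequently being transient luciferase assays in mammalian cell lines. For each receptor–molecule pair, the label responsive (active) applies when the original authors judged the measured signal statistically different from baseline, and non-responsive (inactive) applies otherwise.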

OR11H2 (Homo sapiens) = biological target: T2, OR11H2 (Homo sapiens) (UniProt Q8NH07)
T2 sequence (whole entry): T1 sequence (whole entry) with Q7H, T33S, T49I, W68R, C156Y, M181K, R199L, S269P
Summary of the method: as §1

OR11H4 (Homo sapiens) = biological target: T3, OR11H4 (Homo sapiens) (UniProt Q8NGC9)
T3 sequence (whole entry): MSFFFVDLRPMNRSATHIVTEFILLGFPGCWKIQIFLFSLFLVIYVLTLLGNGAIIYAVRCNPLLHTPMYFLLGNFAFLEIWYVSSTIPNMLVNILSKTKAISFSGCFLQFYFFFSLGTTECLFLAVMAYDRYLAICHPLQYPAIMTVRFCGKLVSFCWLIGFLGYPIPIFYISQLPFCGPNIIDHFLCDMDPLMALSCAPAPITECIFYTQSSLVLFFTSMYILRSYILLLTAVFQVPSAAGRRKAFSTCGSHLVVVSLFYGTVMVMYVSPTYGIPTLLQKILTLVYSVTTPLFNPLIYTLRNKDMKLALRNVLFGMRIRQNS
Summary of the method: as §1

OR11H6 (Homo sapiens) = biological target: T4, OR11H6 (Homo sapiens) (UniProt Q8NGC7)
T4 sequence (whole entry): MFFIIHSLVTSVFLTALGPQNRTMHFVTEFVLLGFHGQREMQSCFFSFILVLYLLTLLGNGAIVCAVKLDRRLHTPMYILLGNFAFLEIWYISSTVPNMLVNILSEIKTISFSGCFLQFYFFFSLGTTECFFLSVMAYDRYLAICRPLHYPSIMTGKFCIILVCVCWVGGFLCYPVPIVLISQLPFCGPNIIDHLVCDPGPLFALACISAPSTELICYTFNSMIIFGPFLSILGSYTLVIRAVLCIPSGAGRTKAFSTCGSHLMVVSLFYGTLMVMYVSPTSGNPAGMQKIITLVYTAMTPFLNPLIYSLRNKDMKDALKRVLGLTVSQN
Summary of the method: as §1

OR11L1 (Homo sapiens) = biological target: T5, OR11L1 (Homo sapiens) (UniProt Q8NGX0)
T5 sequence (whole entry): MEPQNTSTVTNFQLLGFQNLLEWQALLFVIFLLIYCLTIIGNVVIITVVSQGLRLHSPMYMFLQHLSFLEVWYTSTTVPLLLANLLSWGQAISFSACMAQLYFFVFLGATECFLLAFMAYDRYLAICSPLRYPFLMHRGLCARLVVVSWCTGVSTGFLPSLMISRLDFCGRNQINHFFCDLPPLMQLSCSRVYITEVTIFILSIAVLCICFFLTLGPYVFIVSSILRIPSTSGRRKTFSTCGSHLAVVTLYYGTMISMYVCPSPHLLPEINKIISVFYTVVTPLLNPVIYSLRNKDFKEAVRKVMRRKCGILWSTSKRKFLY
Summary of the method: as §1

OR12D2 (Homo sapiens) = biological target: T6, OR12D2 (Homo sapiens) (UniProt P58182)
T6 sequence (whole entry): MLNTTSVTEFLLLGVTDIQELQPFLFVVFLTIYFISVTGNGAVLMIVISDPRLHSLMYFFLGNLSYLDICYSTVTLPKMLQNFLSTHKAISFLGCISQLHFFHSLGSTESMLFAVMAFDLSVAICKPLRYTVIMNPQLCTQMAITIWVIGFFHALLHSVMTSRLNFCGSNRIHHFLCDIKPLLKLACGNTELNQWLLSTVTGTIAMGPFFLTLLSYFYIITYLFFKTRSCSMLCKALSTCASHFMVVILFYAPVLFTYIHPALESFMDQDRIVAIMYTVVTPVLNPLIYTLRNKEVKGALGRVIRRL
Summary of the method: as §1

OR12D3 (Homo sapiens) = biological target: T7, OR12D3 (Homo sapiens) (UniProt Q9UGF7)
T7 sequence (whole entry): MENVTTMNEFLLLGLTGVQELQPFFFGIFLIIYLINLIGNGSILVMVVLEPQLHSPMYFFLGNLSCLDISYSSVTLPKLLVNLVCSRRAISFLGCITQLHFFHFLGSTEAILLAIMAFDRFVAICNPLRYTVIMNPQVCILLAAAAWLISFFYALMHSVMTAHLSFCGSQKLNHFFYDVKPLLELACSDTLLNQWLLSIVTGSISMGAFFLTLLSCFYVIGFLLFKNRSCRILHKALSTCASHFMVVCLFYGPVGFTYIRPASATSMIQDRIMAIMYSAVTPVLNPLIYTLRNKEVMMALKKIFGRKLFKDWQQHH
Summary of the method: as §1

OR13A1 (Homo sapiens) = biological target: T8, OR13A1 (Homo sapiens) (UniProt Q8NGR1)
T8 sequence (whole entry): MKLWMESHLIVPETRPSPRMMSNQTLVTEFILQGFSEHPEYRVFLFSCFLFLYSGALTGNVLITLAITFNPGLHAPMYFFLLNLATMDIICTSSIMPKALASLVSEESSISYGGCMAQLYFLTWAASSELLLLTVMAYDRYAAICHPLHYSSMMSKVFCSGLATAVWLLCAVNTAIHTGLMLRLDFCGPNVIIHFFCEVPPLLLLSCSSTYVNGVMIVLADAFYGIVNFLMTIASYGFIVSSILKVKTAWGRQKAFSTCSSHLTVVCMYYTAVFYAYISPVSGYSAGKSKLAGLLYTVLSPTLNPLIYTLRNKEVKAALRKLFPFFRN
Summary of the method: as §1

OR13C2 (Homo sapiens) = biological target: T9, OR13C2 (Homo sapiens) (UniProt Q8NGS9)
T9 sequence (whole entry): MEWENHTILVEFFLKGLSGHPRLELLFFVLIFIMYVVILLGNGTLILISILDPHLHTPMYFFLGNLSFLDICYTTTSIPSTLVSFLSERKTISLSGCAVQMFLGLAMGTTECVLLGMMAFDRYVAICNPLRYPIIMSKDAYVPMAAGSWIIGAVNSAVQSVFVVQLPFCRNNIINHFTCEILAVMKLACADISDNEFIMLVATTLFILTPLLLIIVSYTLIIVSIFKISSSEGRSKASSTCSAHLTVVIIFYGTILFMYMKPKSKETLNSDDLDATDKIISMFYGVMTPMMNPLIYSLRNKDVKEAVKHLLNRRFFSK
Summary of the method: as §1

OR13C3 (Homo sapiens) = biological target: T10, OR13C3 (Homo sapiens) (UniProt Q8NGS6)
T10 sequence (whole entry): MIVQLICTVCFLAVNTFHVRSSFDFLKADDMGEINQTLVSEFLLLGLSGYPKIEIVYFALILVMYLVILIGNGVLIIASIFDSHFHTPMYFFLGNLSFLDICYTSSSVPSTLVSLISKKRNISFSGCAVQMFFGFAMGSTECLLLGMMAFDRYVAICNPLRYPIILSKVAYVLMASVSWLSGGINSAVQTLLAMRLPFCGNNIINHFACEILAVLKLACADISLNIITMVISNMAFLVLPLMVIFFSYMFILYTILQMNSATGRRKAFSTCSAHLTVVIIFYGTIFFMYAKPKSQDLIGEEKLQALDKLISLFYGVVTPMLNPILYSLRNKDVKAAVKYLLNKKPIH
Summary of the method: as §1

OR13C4 (Homo sapiens) = biological target: T11, OR13C4 (Homo sapiens) (UniProt Q8NGS5)
T11 sequence (whole entry): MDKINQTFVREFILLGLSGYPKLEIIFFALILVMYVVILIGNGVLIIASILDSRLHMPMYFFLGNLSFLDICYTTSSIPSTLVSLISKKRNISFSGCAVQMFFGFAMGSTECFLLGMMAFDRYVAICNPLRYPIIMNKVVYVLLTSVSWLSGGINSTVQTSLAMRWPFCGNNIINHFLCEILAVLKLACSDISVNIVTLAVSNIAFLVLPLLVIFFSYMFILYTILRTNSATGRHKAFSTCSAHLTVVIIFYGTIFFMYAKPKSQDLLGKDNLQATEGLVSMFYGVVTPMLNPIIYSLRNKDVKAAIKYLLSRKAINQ
Summary of the method: as §1

OR13C5 (Homo sapiens) = biological target: T12, OR13C5 (Homo sapiens) (UniProt Q8NGS8)
T12 sequence (whole entry): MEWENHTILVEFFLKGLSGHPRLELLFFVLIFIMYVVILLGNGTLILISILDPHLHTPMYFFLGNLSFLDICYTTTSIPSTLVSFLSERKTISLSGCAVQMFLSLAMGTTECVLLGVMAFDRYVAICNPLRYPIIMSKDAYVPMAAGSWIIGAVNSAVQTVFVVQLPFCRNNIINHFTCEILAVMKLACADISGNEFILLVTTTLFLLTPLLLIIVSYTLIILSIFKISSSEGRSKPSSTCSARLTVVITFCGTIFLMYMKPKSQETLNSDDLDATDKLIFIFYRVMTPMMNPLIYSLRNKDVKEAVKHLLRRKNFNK
Summary of the method: as §1

OR13C8 (Homo sapiens) = biological target: T13, OR13C8 (Homo sapiens) (UniProt Q8NGS7)
T13 sequence (whole entry): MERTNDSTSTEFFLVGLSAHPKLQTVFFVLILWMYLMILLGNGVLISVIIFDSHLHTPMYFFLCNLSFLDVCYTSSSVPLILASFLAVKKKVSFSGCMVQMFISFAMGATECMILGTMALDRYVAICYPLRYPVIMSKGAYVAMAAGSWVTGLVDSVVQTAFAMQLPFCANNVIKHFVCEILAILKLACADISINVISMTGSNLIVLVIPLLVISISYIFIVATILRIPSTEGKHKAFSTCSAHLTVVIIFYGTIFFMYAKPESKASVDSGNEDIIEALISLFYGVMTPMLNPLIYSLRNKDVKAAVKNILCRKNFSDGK
Summary of the method: as §1

OR13C9 (Homo sapiens) = biological target: T14, OR13C9 (Homo sapiens) (UniProt Q8NGT0)
T14 sequence (whole entry): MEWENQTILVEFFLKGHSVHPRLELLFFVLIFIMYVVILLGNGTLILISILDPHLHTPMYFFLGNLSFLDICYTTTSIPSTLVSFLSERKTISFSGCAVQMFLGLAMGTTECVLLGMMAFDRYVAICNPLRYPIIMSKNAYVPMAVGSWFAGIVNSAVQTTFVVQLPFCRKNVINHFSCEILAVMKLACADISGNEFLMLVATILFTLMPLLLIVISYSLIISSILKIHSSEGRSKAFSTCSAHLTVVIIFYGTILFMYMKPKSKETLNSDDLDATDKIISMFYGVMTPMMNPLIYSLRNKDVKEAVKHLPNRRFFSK
Summary of the method: as §1

OR13D1 (Homo sapiens) = biological target: T15, OR13D1 (Homo sapiens) (UniProt Q8NGV5)
T15 sequence (whole entry): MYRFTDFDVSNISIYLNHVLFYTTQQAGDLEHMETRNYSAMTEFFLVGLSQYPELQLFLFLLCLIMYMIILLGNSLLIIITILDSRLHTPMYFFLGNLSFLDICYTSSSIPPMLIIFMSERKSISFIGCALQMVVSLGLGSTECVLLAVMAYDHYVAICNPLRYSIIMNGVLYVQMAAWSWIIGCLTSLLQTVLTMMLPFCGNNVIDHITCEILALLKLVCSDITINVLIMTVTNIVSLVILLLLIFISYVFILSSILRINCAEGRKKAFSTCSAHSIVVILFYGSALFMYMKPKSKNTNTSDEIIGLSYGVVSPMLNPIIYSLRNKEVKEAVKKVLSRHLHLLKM
Summary of the method: as §1

OR13F1 (Homo sapiens) = biological target: T16, OR13F1 (Homo sapiens) (UniProt Q8NGS4)
T16 sequence (whole entry): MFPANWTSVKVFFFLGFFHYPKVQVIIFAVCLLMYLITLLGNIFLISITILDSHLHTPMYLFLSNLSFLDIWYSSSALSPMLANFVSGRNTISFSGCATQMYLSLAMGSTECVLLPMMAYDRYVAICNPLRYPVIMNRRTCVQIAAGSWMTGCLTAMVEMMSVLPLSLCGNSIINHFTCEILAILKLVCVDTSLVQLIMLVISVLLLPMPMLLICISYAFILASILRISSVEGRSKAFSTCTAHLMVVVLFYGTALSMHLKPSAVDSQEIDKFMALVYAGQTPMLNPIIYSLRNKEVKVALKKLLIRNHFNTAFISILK
Summary of the method: as §1

OR13G1 (Homo sapiens) = biological target: T17, OR13G1 (Homo sapiens) (UniProt Q8NGZ3)
T17 sequence (whole entry): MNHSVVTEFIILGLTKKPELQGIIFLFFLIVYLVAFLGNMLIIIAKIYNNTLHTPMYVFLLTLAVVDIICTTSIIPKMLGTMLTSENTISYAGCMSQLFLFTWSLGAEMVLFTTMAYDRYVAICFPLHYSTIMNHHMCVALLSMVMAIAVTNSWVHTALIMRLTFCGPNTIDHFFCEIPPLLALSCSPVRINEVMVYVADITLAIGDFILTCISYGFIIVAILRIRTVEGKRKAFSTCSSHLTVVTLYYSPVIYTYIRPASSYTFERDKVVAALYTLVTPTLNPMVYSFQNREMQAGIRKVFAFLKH
Summary of the method: as §1

Measured: odorant receptor agonist call

CCC1OC(=O)C(O)=C1C (stereo not drawn)
inactive: all assays above

CCCC(S)CCOC(C)=O (stereo not drawn)
inactive: all assays above

CC1=C(O)C(=O)C(C)O1 (stereo not drawn)
inactive: all assays above

CCCCCCC=CCCC=O
inactive: all assays above

Reference: the M2OR odorant receptor database
